ChEMBL document CHEMBL1126202, “Dual-action penems and carbapenems” (J Med Chem, 1992)

How the values were obtained:
[1] = tested on: Bacteroides fragilis; assay: In vitro antibacterial activity against Bacteroides fragilis S2; assay type: functional
Method in brief: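 Anaerobic MICs were determined in microtiter plates in Schaedler's broth supplemented with coenzyme I and hemin. Incubation was under an oxygen-free hydrogen-carbon dioxide atmosphere.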

[2] = tested on: Hathewaya histolytica; assay: In vitro antibacterial activity against Clostridium histolyticum 503-86; assay type: functional
[3] = tested on: Citrobacter freundii; assay: In vitro antibacterial activity against Citrobacter freundii BS-16 (constitutive beta-lactamase producer); assay type: functional
Method in brief: (§1)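 MIC was determined by agar dilution on Mueller-Hinton agar. Serial 2-fold aqueous dilutions were diluted 10-fold in agar to give final concentrations of 128 to 0.0156 μg/mL. Plates were inoculated by Steers replicator with overnight broth cultures diluted 100-fold.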

[4] = tested on: Enterobacter cloacae; assay: In vitro antibacterial activity against Enterobacter cloacae P99 (constitutive beta-lactamase producer); assay type: functional
[5] = tested on: Klebsiella pneumoniae; assay: In vitro antibacterial activity against Klebsiella pneumoniae A; assay type: functional; method in brief: as §1
[6] = tested on: Pseudomonas aeruginosa; assay: In vitro antibacterial activity against Pseudomonas aeruginosa 18SH (constitutive beta-lactamase producer); assay type: functional; method in brief: as §1
[7] = molecular target: T1, Penicillin-binding protein 1 (Staphylococcus aureus (strain COL)) (UniProt F4NA86); assay: Concentration inhibiting [14C]- Penicillin G binding to Staphylococcus aureus ATCC 29213 Penicillin binding protein 1, 87 kDa
T1 sequence (whole entry): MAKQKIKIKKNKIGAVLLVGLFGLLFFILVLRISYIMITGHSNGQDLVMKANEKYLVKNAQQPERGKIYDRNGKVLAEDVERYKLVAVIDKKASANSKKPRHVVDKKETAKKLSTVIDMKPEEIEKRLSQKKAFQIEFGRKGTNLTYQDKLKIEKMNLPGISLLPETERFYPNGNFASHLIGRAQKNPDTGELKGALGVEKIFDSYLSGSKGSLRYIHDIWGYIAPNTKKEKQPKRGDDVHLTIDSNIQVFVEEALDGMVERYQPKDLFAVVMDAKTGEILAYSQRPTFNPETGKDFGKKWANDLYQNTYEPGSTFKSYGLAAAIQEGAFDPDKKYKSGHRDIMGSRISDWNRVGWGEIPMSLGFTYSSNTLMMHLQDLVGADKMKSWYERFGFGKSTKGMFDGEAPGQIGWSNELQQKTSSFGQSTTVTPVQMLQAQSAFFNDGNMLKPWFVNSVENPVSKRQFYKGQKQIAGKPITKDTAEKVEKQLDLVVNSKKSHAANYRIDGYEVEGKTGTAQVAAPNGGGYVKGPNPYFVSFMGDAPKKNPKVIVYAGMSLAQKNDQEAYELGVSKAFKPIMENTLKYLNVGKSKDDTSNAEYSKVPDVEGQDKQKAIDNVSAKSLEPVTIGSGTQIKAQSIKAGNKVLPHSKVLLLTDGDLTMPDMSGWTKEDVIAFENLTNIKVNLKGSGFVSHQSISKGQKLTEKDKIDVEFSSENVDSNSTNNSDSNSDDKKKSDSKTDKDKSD

[8] = molecular target: T2, Penicillin-binding protein 2b (Staphylococcus aureus) (UniProt Q9XDB3); assay: Concentration inhibiting [14C]- Penicillin G binding to Staphylococcus aureus ATCC 29213 Penicillin binding protein 3, 75 kDa
T2 sequence (whole entry): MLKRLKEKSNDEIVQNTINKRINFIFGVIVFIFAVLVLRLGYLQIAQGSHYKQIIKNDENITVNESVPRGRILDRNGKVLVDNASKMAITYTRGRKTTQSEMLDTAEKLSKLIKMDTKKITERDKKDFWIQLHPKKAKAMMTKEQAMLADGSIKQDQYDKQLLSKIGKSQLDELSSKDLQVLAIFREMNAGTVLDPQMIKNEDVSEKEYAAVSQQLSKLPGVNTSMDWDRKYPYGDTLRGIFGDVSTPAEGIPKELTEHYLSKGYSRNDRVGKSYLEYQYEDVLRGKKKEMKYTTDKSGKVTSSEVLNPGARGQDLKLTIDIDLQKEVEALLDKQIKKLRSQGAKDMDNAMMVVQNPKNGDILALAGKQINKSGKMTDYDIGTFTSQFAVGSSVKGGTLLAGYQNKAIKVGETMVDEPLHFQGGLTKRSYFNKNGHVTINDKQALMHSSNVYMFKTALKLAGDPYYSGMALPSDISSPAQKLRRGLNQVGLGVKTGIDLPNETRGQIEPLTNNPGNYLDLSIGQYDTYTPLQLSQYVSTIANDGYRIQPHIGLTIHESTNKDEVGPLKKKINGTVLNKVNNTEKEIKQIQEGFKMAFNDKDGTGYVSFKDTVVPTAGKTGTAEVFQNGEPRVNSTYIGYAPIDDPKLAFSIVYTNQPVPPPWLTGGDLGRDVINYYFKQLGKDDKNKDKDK

[9] = tested on: Escherichia coli; assay: Minimum inhibitory concentration inhibiting [14C]- Penicillin G binding to Escherichia coli UB1005 PBPs.
[10] = tested on: Staphylococcus aureus; assay: (§2) In vitro antibacterial activity against Staphylococcus aureus 753 (constitutive beta-lactamase producer); assay type: functional; method in brief: as §1
[11] = tested on: Serratia marcescens; assay: In vitro antibacterial activity against Serratia marcescens SM (constitutive beta-lactamase producer); assay type: functional; method in brief: as §1
[12] = tested on: Hathewaya histolytica; assay: In vitro antibacterial activity against clostridium histolyticum 503-86; assay type: functional
Method in brief: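 Anaerobic MIC, run in microtiter plates in Schaedler's broth supplemented with coenzyme I and hemin. Incubated in an oxygen-free hydrogen–carbon dioxide atmosphere.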

[13] = tested on: Staphylococcus aureus; assay: Minimum inhibitory concentration to the Penicillin G binding to Staphylococcus aureus ATCC 29213 PBPs
[14] = molecular target: T1, Penicillin-binding protein 1 (Staphylococcus aureus (strain COL)); assay: Concentration inhibiting [14C]- Penicillin G binding to Staphylococcus aureus ATCC 29213 Penicillin binding protein 1 87 kDa
[15] = tested on: Proteus vulgaris; assay: In vitro antibacterial activity against proteus vulgaris ATCC 6380 (constitutive beta-lactamase producer); assay type: functional
Method in brief: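 Proteus MICs were determined by agar dilution on Mueller-Hinton agar containing 3% agar. Serial 2-fold dilutions gave final concentrations of 128 to 0.0156 μg/mL. Plates were replicator-inoculated with 100-fold-diluted overnight broth cultures.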

[16] = tested on: Staphylococcus aureus; assay: as §2; assay type: functional; remark: listed apart in the source
Method in brief: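 MIC by agar dilution on Mueller-Hinton agar. Compounds were serially 2-fold diluted in water, final 128 to 0.0156 μg/mL in agar. Inoculum: overnight broth culture diluted 100-fold, applied with a Steers replicator.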

[17] = tested on: Serratia marcescens; assay: In vitro antibacterial activity against serratia marcescens SM (constitutive beta-lactamase producer); assay type: functional; method in brief: as §1
[18] = tested on: Citrobacter freundii; assay: In vitro antibacterial activity against citrobacter freundii BS-16 (constitutive beta-lactamase producer); assay type: functional; method in brief: as §1
[19] = tested on: Escherichia coli; assay: In vitro antibacterial activity against Escherichia coli UB1005 (nalidixic acid-resistant strain); assay type: functional; method in brief: as §1
[20] = tested on: Staphylococcus aureus; assay: Minimum inhibitory concentration to the Penicillin G binding to Staphylococcus aureus ATCC 29213 Penicillin binding protein
[21] = molecular target: T2, Penicillin-binding protein 2b (Staphylococcus aureus); assay: Concentration inhibiting [14C]- Penicillin G binding to Staphylococcus aureus ATCC 29213 Penicillin binding protein 3, 85 kDa
[22] = molecular target: Penicillin-binding protein 4 (Staphylococcus aureus) (UniProt P72355); assay: Concentration inhibiting [14C]- Penicillin G binding to Staphylococcus aureus ATCC 29213 Penicillin binding protein 4 41 kDa
[23] = tested on: Escherichia coli; assay: Minimum inhibitory concentration of the Penicillin G binding to Escherichia coli UB1005 PBPs.

Row | Structure (SMILES) | MIC [6] [µg/mL] | IC90 [7] [µg/mL] | IC90 [8] [µg/mL] | MIC [12] [µg/mL] | MIC [15] [µg/mL] | MIC [16] [µg/mL] | MIC [17] [µg/mL] | MIC [18] [µg/mL] | MIC [19] [µg/mL] | other results
1 | C[C@@H](O)[C@H]1C(=O)N2C(C(=O)[O-])=C(CO)S[C@H]12.[Na+] | 8 | 30 | 10 |  |  |  |  |  |  | MIC [1]: < 0.125 µg/mL; MIC [2]: < 0.125 µg/mL; MIC [3]: 4 µg/mL; MIC [4]: 8 µg/mL; MIC [5]: 4 µg/mL; MIC [9]: 4 µg/mL; MIC [10]: 1 µg/mL; MIC [11]: 8 µg/mL
2 | C[C@@H](O)[C@H]1C(=O)N2C(C(=O)[O-])=C(COC(=O)c3cn(CCF)c4c(F)c(N5CCN(C)CC5)c(F)cc4c3=O)S[C@H]12.[Na+] |  |  | 0.5 | < 0.125 | 0.25 | 2 | 0.5 | 0.5 | 2 | MIC [13]: 0.125 µg/mL; IC90 [14]: 0.5 µg/mL
3 | C[C@@H](O)[C@H]1C(=O)N2C(C(=O)[O-])=C(COC(=O)N3CCN(c4cc5c(cc4F)c(=O)c(C(=O)O)cn5C4CC4)CC3)S[C@H]12.[Na+] | 1 | 2 |  | 0.25 | 0.0625 | 4 | 0.25 | 0.125 | 4 | MIC [20]: 0.25 µg/mL; IC90 [21]: 2 µg/mL; IC90 [22]: 2 µg/mL; MIC [23]: 4 µg/mL
